Test results taken from ChEMBL document CHEMBL4196022, “Alkynyl-containing phenylthiazoles: Systemically active antibacterial agents effective against methicillin-resistant Staphylococcus aureus (MRSA)” (Eur J Med Chem, 2018).
Values after ≈ are worked out from the molar mass of the structure shown.

What was measured:
Staphylococcus aureus [1] = assay: Antibacterial activity against methicillin-resistant Staphylococcus aureus NRS107 after 20 hrs by broth microdilution assay; type: functional; conditions: NRS107, 20 h
Summary of the method: (§1)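 Broth microdilution per CLSI in cation-adjusted Mueller Hinton broth. Compounds serially diluted, in triplicate. Incubation at 37 °C for at least 20 hours. MIC taken as the lowest concentration with no visible bacterial growth.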

Staphylococcus aureus [2] = assay: Antibacterial activity against methicillin-resistant Staphylococcus aureus USA300 after 20 hrs by broth microdilution assay; type: functional; conditions: USA300, 20 h; summary of the method: as §1
Staphylococcus aureus [3] = assay: Bactericidal activity against methicillin-resistant Staphylococcus aureus USA300 up to 18 hrs by broth microdilution assay; type: functional; conditions: USA300, 18 h, read-out: MBC99.9
Staphylococcus aureus [4] = assay: Bactericidal activity against methicillin-resistant Staphylococcus aureus NRS107 up to 18 hrs by broth microdilution assay; type: functional; conditions: NRS107, 18 h, read-out: MBC99.9
Staphylococcus aureus [5] = assay: Antibacterial activity against methicillin-resistant Staphylococcus aureus NRS119 after 20 hrs by broth microdilution assay; type: functional; conditions: NRS119, 20 h; summary of the method: as §1
Staphylococcus aureus [6] = assay: Bactericidal activity against methicillin-resistant Staphylococcus aureus NRS119 up to 18 hrs by broth microdilution assay; type: functional; conditions: NRS119, 18 h, read-out: MBC99.9
Staphylococcus aureus [7] = assay: Antibacterial activity against methicillin-resistant Staphylococcus aureus NRS123 (USA400) after 20 hrs by broth microdilution assay; type: functional; summary of the method: as §1
Staphylococcus aureus [8] = assay: Bactericidal activity against methicillin resistant Staphylococcus aureus NRS123 (USA400) up to 18 hrs by broth microdilution assay; type: functional; conditions: read-out: MBC99.9
Staphylococcus aureus [9] = assay: Antibacterial activity against vancomycin-resistant Staphylococcus aureus VRS10 after 20 hrs by broth microdilution assay; type: functional; conditions: VRS10, 20 h; summary of the method: as §1
Staphylococcus aureus [10] = assay: Bactericidal activity against methicillin resistant vancomycin-resistant Staphylococcus aureus VRS10 up to 18 hrs by broth microdilution assay; type: functional; conditions: VRS10, 18 h, read-out: MBC99.9
Staphylococcus aureus [11] = assay: Antibacterial activity against vancomycin-resistant Staphylococcus aureus VRS11a after 20 hrs by broth microdilution assay; type: functional; summary of the method: as §1
Staphylococcus aureus [12] = assay: Bactericidal activity against methicillin resistant vancomycin-resistant Staphylococcus aureus VRS11a up to 18 hrs by broth microdilution assay; type: functional; conditions: read-out: MBC99.9
Staphylococcus aureus [13] = assay: Antibacterial activity against vancomycin-resistant Staphylococcus aureus VRS12 after 20 hrs by broth microdilution assay; type: functional; conditions: VRS12, 20 h; summary of the method: as §1
Staphylococcus aureus [14] = assay: Bactericidal activity against methicillin resistant vancomycin-resistant Staphylococcus aureus VRS12 up to 18 hrs by broth microdilution assay; type: functional; conditions: VRS12, 18 h, read-out: MBC99.9
Summary of the method: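 MBC set up from the MIC plates. Aliquots from wells with no growth spotted onto tryptic soy agar and incubated at 37 °C for at least 18 hours. MBC taken as the lowest concentration giving 99.9% inhibition of bacterial growth.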

Staphylococcus aureus [15] = assay: Potency index, ratio of vancomycin MIC to compound MIC for antibacterial activity against vancomycin-resistant Staphylococcus aureus VRS10; type: functional
Staphylococcus aureus [16] = assay: Potency index, ratio of vancomycin MIC to compound MIC for antibacterial activity against vancomycin-resistant Staphylococcus aureus VRS11a; type: functional
Staphylococcus aureus [17] = assay: Potency index, ratio of vancomycin MIC to compound MIC for antibacterial activity against vancomycin-resistant Staphylococcus aureus VRS12; type: functional
Staphylococcus aureus [18] = assay: Ratio of MBC to MIC for methicillin-resistant Staphylococcus aureus USA300; type: functional
Summary of the method: (§2)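 MBC/MIC ratio. […] MBC by plating no-growth wells onto tryptic soy agar at 37 °C for at least 18 h; taken as the concentration giving 99.9% growth inhibition.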

Staphylococcus aureus [19] = assay: Ratio of MBC to MIC for methicillin-resistant Staphylococcus aureus NRS107; type: functional; summary of the method: as §2
Staphylococcus aureus [20] = assay: Ratio of MBC to MIC for methicillin-resistant Staphylococcus aureus NRS119; type: functional; summary of the method: as §2
Staphylococcus aureus [21] = assay: Ratio of MBC to MIC for methicillin-resistant Staphylococcus aureus NRS123 (USA400); type: functional; summary of the method: as §2
Staphylococcus aureus [22] = assay: Ratio of MBC to MIC for vancomycin-resistant Staphylococcus aureus VRS10; type: functional; summary of the method: as §2
Staphylococcus aureus [23] = assay: Ratio of MBC to MIC for vancomycin-resistant Staphylococcus aureus VRS11a; type: functional; summary of the method: as §2
Staphylococcus aureus [24] = assay: Ratio of MBC to MIC for vancomycin-resistant Staphylococcus aureus VRS12; type: functional; summary of the method: as §2
HRT-18 cell line = assay: Cytotoxicity against human HRT18 cells assessed as reduction in cell viability up to 32 ug/ml after 2 hrs by MTS assay; type: cell-based; conditions: hrt-18, 2 h
[25] = Selectivity index, ratio of toxic concentration for human HRT18 cells to MIC for methicillin-resistant Staphylococcus aureus; type: toxicity; conditions: read-out: Selectivity Index
Staphylococcus aureus [26] = assay: Inhibition of UPPS/UPPP in vancomycin-resistant Staphylococcus aureus VRS10 assessed as potentiation of vancomycin-induced antibacterial activity by measuring fold reduction in vancomycin MIC at 0.5 times MIC preincubated for 30 mins followed by vancomycin addition measured after 20 to 22 hrs by broth microdilution assay relative to control
Summary of the method: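 VRS10 suspension pre-exposed to compound at ½ × MIC for 30 min at room temperature. […] Incubation at 37 °C for 20–22 h before the MIC was read; untreated bacteria served as control.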

C/C(=N\NC(=N)N)c1sc(-c2ccc(C#Cc3ccccc3)cc2)nc1C
MIC (Staphylococcus aureus [1]): 2 µg/mL (≈ 5.35 µM)
MIC (Staphylococcus aureus [2]): 1 µg/mL (≈ 2.68 µM)
MBC (Staphylococcus aureus [3]): 1 µg/mL (≈ 2.68 µM)
MBC (Staphylococcus aureus [4]): 2 µg/mL (≈ 5.35 µM)
MIC (Staphylococcus aureus [5]): 1 µg/mL (≈ 2.68 µM)
MBC (Staphylococcus aureus [6]): 2 µg/mL (≈ 5.35 µM)
MIC (Staphylococcus aureus [7]): 1 µg/mL (≈ 2.68 µM)
MBC (Staphylococcus aureus [8]): 4 µg/mL (≈ 10.7 µM)
MIC (Staphylococcus aureus [9]): 1 µg/mL (≈ 2.68 µM)
MBC (Staphylococcus aureus [10]): 2 µg/mL (≈ 5.35 µM)
MIC (Staphylococcus aureus [11]): 1 µg/mL (≈ 2.68 µM)
MBC (Staphylococcus aureus [12]): 2 µg/mL (≈ 5.35 µM)
MIC (Staphylococcus aureus [13]): 2 µg/mL (≈ 5.35 µM)
MBC (Staphylococcus aureus [14]): 2 µg/mL (≈ 5.35 µM)
Ratio (Staphylococcus aureus [15]): >100
Ratio (Staphylococcus aureus [16]): >100
Ratio (Staphylococcus aureus [17]): 8
Ratio (Staphylococcus aureus [18]): <=3
Ratio (Staphylococcus aureus [19]): <=3
Ratio (Staphylococcus aureus [20]): <=3
Ratio (Staphylococcus aureus [21]; read-out: Ratio): 4
Ratio (Staphylococcus aureus [22]): <=3
Ratio (Staphylococcus aureus [23]): <=3
Ratio (Staphylococcus aureus [24]): <=3
Activity (HRT-18 cell line): Non-Toxic
selectivity ratio [25]: 7 to 31
fold change (FC) (Staphylococcus aureus [26]): 512

C/C(=N\NC(=N)N)c1sc(-c2ccc(C#CC(C)(C)N)cc2)nc1C
MIC (Staphylococcus aureus [2]): 64 µg/mL (≈ 181 µM)
MBC (Staphylococcus aureus [3]): 64 µg/mL (≈ 181 µM)
Ratio (Staphylococcus aureus [18]): <=3

C/C(=N\NC(=N)N)c1sc(-c2ccc(C#CCC3CCCC3)cc2)nc1C
MIC (Staphylococcus aureus [1]): 2 µg/mL (≈ 5.27 µM)
MIC (Staphylococcus aureus [2]): 4 µg/mL (≈ 10.5 µM)
MBC (Staphylococcus aureus [3]): 4 µg/mL (≈ 10.5 µM)
MBC (Staphylococcus aureus [4]): 4 µg/mL (≈ 10.5 µM)
MIC (Staphylococcus aureus [5]): 4 µg/mL (≈ 10.5 µM)
MBC (Staphylococcus aureus [6]): 4 µg/mL (≈ 10.5 µM)
MIC (Staphylococcus aureus [7]): 2 µg/mL (≈ 5.27 µM)
MBC (Staphylococcus aureus [8]): 2 µg/mL (≈ 5.27 µM)
MIC (Staphylococcus aureus [9]): 2 µg/mL (≈ 5.27 µM)
MBC (Staphylococcus aureus [10]): 4 µg/mL (≈ 10.5 µM)
MIC (Staphylococcus aureus [11]): 4 µg/mL (≈ 10.5 µM)
MBC (Staphylococcus aureus [12]): 4 µg/mL (≈ 10.5 µM)
MIC (Staphylococcus aureus [13]): 2 µg/mL (≈ 5.27 µM)
MBC (Staphylococcus aureus [14]): 2 µg/mL (≈ 5.27 µM)
Ratio (Staphylococcus aureus [15]): >100
Ratio (Staphylococcus aureus [16]): >100
Ratio (Staphylococcus aureus [17]): >100
Ratio (Staphylococcus aureus [18]): <=3
Ratio (Staphylococcus aureus [19]): <=3
Ratio (Staphylococcus aureus [20]): <=3
Ratio (Staphylococcus aureus [21]): <=3
Ratio (Staphylococcus aureus [22]): <=3
Ratio (Staphylococcus aureus [23]): <=3
Ratio (Staphylococcus aureus [24]): <=3
